The target of assay [1] is RAC-beta serine/threonine-protein kinase (Homo sapiens) (UniProt P31751). Kind of assay: Inhibition of PKBbeta assessed as residual activity at 10 uM by Cherenkov counting relative to control in presence of 50 uM ATP. An outline of the steps: (§1)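 Single-concentration profiling at 10 μM in a 78-kinase panel. Kinase activity is expressed as a percentage of control assays run without compound.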

Assay [2] has as its target Serine/threonine-protein kinase 26 (Homo sapiens) (UniProt Q9P289). In words: Inhibition of MST4 assessed as residual activity at 10 uM by Cherenkov counting relative to control in presence of 20 uM ATP.
Assay [3] addresses Serine/threonine-protein kinase Nek7 (Homo sapiens) (UniProt Q8TDX7). Kind of assay: Inhibition of NEK7 assessed as residual activity at 10 uM by Cherenkov counting relative to control.
Assay [4] has as its target Casein kinase I isoform delta (Homo sapiens, UniProt P48730). Kind of assay: Inhibition of CK1delta at 10 uM by Cherenkov counting in presence of 20 uM ATP.
The target of assay [5] is MAP kinase-activated protein kinase 3 (Homo sapiens) (UniProt Q16644). In words: Inhibition of MAPKAPK3 assessed as residual activity at 10 uM by Cherenkov counting relative to control.
For assay [6], the target named is T1, Serine/threonine-protein kinase TBK1 (Homo sapiens) (UniProt Q9UHD2).
T1 sequence (whole entry): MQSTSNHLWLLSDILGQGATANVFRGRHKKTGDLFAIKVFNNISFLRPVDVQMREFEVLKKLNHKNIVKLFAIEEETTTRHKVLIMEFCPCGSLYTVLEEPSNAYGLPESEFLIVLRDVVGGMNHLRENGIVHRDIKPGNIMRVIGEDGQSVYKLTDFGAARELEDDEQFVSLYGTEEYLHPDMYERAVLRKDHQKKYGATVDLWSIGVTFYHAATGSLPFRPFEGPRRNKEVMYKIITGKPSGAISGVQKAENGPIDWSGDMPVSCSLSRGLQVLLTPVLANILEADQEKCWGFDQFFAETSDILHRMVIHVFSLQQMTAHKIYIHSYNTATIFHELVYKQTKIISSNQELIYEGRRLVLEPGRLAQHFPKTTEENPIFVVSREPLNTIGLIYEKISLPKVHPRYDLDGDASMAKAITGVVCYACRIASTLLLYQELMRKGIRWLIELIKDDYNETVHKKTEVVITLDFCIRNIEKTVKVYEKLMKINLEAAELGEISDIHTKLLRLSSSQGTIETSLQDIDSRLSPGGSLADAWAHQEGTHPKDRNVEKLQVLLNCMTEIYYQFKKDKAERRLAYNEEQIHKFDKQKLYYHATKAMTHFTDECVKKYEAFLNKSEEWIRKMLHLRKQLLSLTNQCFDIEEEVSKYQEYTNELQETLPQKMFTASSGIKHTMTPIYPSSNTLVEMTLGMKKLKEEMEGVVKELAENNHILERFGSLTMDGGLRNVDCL
In words: Inhibition of TBK1 assessed as residual activity at 10 uM by Cherenkov counting relative to control in presence of 50 uM ATP. An outline of the steps:
as §1

The target in assay [7] is T2, MAP kinase-activated protein kinase 5 (Homo sapiens) (UniProt Q8IW41).
T2 sequence (whole entry): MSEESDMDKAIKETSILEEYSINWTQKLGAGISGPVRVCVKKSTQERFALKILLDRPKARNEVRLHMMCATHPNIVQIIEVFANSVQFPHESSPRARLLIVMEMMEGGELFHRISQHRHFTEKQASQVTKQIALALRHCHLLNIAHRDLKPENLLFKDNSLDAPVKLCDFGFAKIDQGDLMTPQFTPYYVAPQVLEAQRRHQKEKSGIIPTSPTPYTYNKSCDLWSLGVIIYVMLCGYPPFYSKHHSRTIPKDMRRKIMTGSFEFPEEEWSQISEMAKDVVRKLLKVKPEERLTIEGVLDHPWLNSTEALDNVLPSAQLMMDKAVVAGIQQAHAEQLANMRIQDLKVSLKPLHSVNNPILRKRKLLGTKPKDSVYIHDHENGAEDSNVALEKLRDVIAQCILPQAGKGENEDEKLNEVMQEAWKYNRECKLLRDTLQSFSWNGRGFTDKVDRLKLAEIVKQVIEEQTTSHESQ
In words: Inhibition of PRAK assessed as residual activity at 10 uM by Cherenkov counting relative to control in presence of 20 uM ATP. An outline of the steps:
as §1

The target in assay [8] is Fibroblast growth factor receptor 1 (Homo sapiens) (UniProt P11362). Kind of assay: Inhibition of FGFR1 assessed as residual activity at 10 uM by Cherenkov counting relative to control in presence of 20 uM ATP. An outline of the steps: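 Single-point profiling at 10 µM in a panel of 78 protein kinases. Kinase activity is expressed as a percentage relative to control assays without compound.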

The target in assay [9] is T3, Serine/threonine-protein kinase Nek2 (Homo sapiens) (UniProt P51955).
T3 sequence (whole entry): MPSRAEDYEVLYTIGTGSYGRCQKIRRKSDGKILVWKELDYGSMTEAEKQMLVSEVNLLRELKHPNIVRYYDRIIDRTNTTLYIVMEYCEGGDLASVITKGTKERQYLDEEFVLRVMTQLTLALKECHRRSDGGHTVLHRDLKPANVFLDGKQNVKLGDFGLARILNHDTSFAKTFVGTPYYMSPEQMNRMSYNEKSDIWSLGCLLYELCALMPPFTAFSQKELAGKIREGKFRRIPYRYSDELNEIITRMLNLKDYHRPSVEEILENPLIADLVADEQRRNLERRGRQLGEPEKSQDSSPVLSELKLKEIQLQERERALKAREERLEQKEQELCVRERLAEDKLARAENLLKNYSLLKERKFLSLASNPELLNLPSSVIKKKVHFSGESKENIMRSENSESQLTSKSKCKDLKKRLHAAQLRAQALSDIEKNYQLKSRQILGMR
Kind of assay: Inhibition of NEK2a assessed as residual activity at 10 uM by Cherenkov counting relative to control in presence of 50 uM ATP.

In assay [10] the target is Insulin receptor (Homo sapiens) (UniProt P06213). Kind of assay: Inhibition of histidine-tagged IR assessed as residual activity at 0.1 uM by Cherenkov counting relative to control in presence of 20 uM ATP. An outline of the steps: (§2)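 Single-concentration screen at 0.1 μM in a 76-kinase panel. ATP for each kinase was set near its Km for ATP. Residual activity is given as a percentage of control assays without compound, mean of n = 3 ± SD.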

Assay [11] deals with Aurora kinase B (Homo sapiens) (UniProt Q96GD4). Kind of assay: Inhibition of Aurora B assessed as residual activity at 0.1 uM by Cherenkov counting relative to control in presence of 20 uM ATP. An outline of the steps:
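Single-concentration screen at 0.1 µM across a panel of 76 protein kinases. Each kinase was run at an ATP concentration approximating its ATP Km. Results are % mean residual activity versus control assays without compound (n = 3 ± SD).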

Assay [12] deals with Proto-oncogene tyrosine-protein kinase Src (Homo sapiens) (UniProt P12931). Kind of assay: Inhibition of Src assessed as residual activity at 0.1 uM by Cherenkov counting relative to control in presence of 50 uM ATP. An outline of the steps: as §2
Sequence of Proto-oncogene tyrosine-protein kinase Src (Homo sapiens) (P12931 2-536 limits assumed): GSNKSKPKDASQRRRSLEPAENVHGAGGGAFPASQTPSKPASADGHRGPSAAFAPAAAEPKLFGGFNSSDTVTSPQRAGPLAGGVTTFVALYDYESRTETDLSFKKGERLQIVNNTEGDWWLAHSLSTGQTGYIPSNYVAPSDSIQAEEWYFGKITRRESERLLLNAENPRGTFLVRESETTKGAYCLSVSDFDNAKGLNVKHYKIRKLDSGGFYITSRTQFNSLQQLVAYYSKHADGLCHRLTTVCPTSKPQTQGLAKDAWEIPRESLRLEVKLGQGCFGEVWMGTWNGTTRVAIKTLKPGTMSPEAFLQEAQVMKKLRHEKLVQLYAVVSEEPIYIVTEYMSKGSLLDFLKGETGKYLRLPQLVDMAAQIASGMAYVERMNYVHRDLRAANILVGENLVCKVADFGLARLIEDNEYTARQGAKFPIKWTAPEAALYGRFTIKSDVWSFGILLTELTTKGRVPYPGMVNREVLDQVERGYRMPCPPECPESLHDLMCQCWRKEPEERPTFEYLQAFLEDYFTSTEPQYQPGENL

Sequence of RAC-beta serine/threonine-protein kinase (Homo sapiens) (P31751 whole entry): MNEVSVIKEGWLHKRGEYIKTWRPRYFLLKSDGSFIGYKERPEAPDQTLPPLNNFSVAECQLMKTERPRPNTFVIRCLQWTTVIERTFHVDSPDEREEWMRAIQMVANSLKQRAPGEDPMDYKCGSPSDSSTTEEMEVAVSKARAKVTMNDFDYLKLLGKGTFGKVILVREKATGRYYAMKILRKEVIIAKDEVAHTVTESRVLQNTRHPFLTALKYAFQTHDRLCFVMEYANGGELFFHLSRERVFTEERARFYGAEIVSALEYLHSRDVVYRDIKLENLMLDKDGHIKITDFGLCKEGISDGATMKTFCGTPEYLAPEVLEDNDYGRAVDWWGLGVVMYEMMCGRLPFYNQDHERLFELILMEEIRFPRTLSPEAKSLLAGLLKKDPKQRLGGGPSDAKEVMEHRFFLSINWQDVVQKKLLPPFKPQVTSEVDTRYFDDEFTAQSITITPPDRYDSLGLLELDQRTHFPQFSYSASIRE
Sequence of Serine/threonine-protein kinase 26 (Homo sapiens) (Q9P289 2-416 limits assumed): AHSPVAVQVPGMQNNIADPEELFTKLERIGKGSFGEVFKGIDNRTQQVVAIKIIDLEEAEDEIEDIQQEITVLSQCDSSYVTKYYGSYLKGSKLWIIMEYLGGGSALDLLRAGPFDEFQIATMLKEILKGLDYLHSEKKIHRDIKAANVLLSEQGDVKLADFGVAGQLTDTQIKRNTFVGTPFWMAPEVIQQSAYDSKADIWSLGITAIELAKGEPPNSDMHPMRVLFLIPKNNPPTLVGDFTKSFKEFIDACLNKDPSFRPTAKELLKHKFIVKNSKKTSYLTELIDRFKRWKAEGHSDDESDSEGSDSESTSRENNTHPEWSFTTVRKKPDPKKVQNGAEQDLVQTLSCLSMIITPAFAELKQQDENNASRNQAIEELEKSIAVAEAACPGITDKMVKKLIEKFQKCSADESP
Sequence of Aurora kinase B (Homo sapiens) (Q96GD4 whole entry): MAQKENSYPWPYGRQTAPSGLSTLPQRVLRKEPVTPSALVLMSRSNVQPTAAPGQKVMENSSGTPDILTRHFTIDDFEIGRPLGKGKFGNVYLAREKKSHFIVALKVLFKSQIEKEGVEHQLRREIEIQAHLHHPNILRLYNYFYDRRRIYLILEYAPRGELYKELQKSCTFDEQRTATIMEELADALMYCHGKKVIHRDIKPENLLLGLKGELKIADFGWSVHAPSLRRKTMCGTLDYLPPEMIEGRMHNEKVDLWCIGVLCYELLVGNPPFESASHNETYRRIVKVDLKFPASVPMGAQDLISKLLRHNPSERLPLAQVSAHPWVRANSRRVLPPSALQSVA
Sequence of Casein kinase I isoform delta (P48730 whole entry, looked up, canonical isoform): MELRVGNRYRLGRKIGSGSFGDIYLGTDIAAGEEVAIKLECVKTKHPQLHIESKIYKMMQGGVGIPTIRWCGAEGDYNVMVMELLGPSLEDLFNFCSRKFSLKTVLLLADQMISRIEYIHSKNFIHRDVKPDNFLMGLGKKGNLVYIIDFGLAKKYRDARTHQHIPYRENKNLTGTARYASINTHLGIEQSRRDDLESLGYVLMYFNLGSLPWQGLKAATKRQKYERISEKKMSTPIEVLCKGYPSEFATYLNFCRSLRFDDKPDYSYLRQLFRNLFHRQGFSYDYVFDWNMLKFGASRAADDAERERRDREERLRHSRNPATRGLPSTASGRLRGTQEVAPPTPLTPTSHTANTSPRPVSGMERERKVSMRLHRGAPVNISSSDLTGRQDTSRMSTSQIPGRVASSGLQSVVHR
Sequence of Fibroblast growth factor receptor 1 (Homo sapiens) (P11362 22-822 limits assumed): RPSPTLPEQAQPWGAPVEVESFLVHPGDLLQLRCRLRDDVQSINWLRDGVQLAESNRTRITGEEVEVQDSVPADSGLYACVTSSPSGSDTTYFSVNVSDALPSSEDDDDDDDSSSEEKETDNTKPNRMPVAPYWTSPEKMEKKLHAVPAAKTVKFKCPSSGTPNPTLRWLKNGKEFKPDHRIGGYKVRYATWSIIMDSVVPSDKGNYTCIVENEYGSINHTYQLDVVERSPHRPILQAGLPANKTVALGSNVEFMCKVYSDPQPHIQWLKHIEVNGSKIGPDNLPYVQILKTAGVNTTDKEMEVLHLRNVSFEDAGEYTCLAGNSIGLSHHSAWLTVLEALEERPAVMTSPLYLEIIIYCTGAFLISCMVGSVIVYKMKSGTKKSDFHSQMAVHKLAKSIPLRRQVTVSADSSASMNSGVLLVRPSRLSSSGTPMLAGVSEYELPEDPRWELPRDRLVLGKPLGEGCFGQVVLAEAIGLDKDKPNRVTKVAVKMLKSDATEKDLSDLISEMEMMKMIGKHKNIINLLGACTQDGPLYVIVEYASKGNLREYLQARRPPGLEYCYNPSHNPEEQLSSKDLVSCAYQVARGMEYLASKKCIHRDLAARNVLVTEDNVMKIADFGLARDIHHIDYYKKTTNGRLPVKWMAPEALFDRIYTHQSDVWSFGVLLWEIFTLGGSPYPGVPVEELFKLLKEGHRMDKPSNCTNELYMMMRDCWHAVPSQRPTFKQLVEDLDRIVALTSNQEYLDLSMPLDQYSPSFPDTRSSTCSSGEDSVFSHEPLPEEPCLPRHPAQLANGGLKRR
Sequence of Serine/threonine-protein kinase Nek7 (Homo sapiens) (Q8TDX7 whole entry, looked up, canonical isoform): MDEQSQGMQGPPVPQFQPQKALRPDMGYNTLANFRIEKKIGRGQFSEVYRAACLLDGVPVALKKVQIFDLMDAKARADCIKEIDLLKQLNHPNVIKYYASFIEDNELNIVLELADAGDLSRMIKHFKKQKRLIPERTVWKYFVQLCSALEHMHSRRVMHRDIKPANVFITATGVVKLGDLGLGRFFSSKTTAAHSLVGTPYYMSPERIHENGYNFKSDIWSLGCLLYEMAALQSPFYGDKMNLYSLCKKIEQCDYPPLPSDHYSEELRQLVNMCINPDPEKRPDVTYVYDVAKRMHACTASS
Sequence of Insulin receptor (Homo sapiens) (P06213 28-758 limits assumed): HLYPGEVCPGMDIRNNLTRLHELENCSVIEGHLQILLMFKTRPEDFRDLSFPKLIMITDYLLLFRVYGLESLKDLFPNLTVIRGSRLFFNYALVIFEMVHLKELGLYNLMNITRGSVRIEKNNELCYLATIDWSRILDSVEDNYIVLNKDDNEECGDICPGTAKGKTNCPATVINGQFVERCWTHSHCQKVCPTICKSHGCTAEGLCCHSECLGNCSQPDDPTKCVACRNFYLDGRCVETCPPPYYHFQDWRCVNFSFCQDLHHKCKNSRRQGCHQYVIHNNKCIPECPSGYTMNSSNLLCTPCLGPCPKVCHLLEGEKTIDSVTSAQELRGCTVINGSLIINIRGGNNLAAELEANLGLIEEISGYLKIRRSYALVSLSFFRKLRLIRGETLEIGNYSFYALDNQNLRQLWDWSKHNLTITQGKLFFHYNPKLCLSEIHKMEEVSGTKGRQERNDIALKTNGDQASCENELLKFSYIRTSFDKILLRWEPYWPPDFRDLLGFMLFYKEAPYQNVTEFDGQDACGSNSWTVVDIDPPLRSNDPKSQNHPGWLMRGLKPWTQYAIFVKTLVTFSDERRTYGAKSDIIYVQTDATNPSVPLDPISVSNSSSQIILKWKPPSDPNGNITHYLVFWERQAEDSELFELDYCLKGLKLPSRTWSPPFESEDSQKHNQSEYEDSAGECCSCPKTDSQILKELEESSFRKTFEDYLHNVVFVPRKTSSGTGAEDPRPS
Sequence of Insulin receptor (Homo sapiens) (P06213 763-1382 limits assumed): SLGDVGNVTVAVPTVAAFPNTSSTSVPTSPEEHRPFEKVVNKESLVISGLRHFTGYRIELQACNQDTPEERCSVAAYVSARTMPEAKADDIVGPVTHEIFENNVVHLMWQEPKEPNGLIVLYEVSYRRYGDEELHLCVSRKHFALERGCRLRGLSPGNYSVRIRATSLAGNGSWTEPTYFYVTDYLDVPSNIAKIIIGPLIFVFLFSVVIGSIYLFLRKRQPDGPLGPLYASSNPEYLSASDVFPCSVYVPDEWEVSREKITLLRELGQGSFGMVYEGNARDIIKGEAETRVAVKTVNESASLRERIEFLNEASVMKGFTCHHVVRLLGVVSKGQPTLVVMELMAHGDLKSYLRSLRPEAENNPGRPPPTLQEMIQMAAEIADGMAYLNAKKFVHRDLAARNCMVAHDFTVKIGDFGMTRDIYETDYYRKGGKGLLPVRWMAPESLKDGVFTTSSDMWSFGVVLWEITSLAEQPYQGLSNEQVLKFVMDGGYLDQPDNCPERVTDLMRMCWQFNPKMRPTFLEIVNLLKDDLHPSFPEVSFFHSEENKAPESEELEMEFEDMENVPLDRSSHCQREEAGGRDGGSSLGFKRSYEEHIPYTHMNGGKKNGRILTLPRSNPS

The term inhibition denotes the percentage by which the read-out fell short of the control. For the compound `CC(C)c1noc(-c2ccc(F)cc2)c1-c1ccncc1`, the Activity in assay [1] worked out at 104%; in assay [2], 102%; in assay [3] it was 100%; in assay [5] it was 113%; in assay [6] it was 80%; in assay [7] it was 98%. Besides, the Activity is 95% in [8] and 96% in assay [9]. In addition, in assay [4], the inhibition worked out at 40%.
Take `CC(C)c1onc(-c2ccc(F)cc2)c1-c1ccncc1`: the Activity was found to be 101% in assay [1]; 88% in assay [2]; 104% in assay [3]; 104% in [5]; 90% in assay [6]; 88% in assay [7]. In addition, the results for the Activity in [8] and in assay [9] were 81% and 98%, respectively. In addition, the inhibition in assay [4] stood at 90%.
In the case of `COc1ccc(/C=C/C(=O)Nc2cc(-c3[nH]c(SC)nc3-c3ccc(F)cc3)ccn2)c(OC)c1`, the Activity was found to be 94% in [10], 93% in assay [11] and 49% in assay [12].
Consider `COc1ccc(/C=C/C(=O)Nc2cc(-c3[nH]c([S+](C)[O-])nc3-c3ccc(F)cc3)ccn2)c(OC)c1` (centres undefined), for which the Activity is 94% in assay [10], 93% in assay [11] and 63% in assay [12].
